Reference: ChEMBL document CHEMBL4689842, “EUbOPEN Chemogenomics Library wave 1” (2021)

Columns and labels:
Assay type in all cases: toxicity, cell-based
Fibroblast = assay: Multiplex assay against human fibroblast
In short: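 Live cells carried four stains from seeding: Hoechst33342, BioTracker Green Microtubule Cytoskeleton Dye, MitoTracker Red and Annexin V Alexa Fluor 680. They were imaged on a CQ1 microscope at 37°C and 5% CO2 after compound addition. Using CellPathfinder machine-learning gating, cells were split into Hoechst high-intensity objects or normal cells, normal cells into healthy, pyknosed or fragmented nuclei, and pyknosed cells into mitotic or apoptotic; tubulin, mitochondrial-mass and membrane-permeability phenotypes are per cents of healthy-nucleus cells.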

U2OS = assay: Incucyte cell viability with U2OS; conditions: human, 10 µM, compound concentration 10 uM; further: filed as whole numbers so only -1 and 0 and 1 occur
HEK-293T = assay: Incucyte cell viability with HEK293T; conditions: human, 10 µM, compound concentration 10 uM; further: filed as whole numbers so only -1 and 0 and 1 occur
[1] = 12 h, 1 µM, compound concentration 1 uM, replicate 1
[2] = 12 h, 1 µM, compound concentration 1 uM, replicate 2
[3] = 12 h, 10 µM, compound concentration 10 uM, replicate 1
[4] = 12 h, 10 µM, compound concentration 10 uM, replicate 2
[5] = 24 h, 1 µM, compound concentration 1 uM, replicate 1
[6] = 24 h, 1 µM, compound concentration 1 uM, replicate 2
[7] = 24 h, 10 µM, compound concentration 10 uM, replicate 1
[8] = 24 h, 10 µM, compound concentration 10 uM, replicate 2
[9] = 48 h, 1 µM, compound concentration 1 uM, replicate 1
[10] = 48 h, 1 µM, compound concentration 1 uM, replicate 2
[11] = 48 h, 10 µM, compound concentration 10 uM, replicate 1
[12] = 48 h, 10 µM, compound concentration 10 uM, replicate 2
[13] = 0 h, replicate number 1, timepoint 0 hours
[14] = 12 h, replicate number 1, timepoint 12 hours
[15] = 18 h, replicate number 1, timepoint 18 hours
[16] = 24 h, replicate number 1, timepoint 24 hours

**Q.** Which results are given for CC(C)N1CCC(C)(C)c2cc(C#Cc3ccc(C(=O)O)cc3)ccc21?
**A.** Population Apoptotic (%) (Fibroblast; [1]): 89%; Population Fragmented Nuclei (%) (Fibroblast; [1]): 42%; Population Healthy Nuclei (%) (Fibroblast; [1]): 41%; Population Hoechst High Intensity Objects (%) (Fibroblast; [1]): 41%; Population Membrane Permeable-Phenotype (%) (Fibroblast; [1]): 30%; Population Mitochondria Different-Phenotype (%) (Fibroblast; [1]): 6%; Population Mitotic Cells (%) (Fibroblast; [1]): 10%; Population Normal (%) (Fibroblast; [1]): 58%; Population Pyknosed Nuclei (%) (Fibroblast; [1]): 15%; Population Tubulin-Different-Phenotype (%) (Fibroblast; [1]): 46%; Total Cell Count (Fibroblast; [1]): 207; Population Apoptotic (%) (Fibroblast; [2]): 20%; Population Fragmented Nuclei (%) (Fibroblast; [2]): 16%; Population Healthy Nuclei (%) (Fibroblast; [2]): 75%; Population Hoechst High Intensity Objects (%) (Fibroblast; [2]): 13%; Population Membrane Permeable-Phenotype (%) (Fibroblast; [2]): 6%; Population Mitochondria Different-Phenotype (%) (Fibroblast; [2]): 15%; Population Mitotic Cells (%) (Fibroblast; [2]): 80%; Population Normal (%) (Fibroblast; [2]): 86%; Population Pyknosed Nuclei (%) (Fibroblast; [2]): 8%; Population Tubulin-Different-Phenotype (%) (Fibroblast; [2]): 20%; Total Cell Count (Fibroblast; [2]): 69; Population Apoptotic (%) (Fibroblast; [3]): 75%; Population Fragmented Nuclei (%) (Fibroblast; [3]): 89%; Population Healthy Nuclei (%) (Fibroblast; [3]): 6%; Population Hoechst High Intensity Objects (%) (Fibroblast; [3]): 76%; Population Membrane Permeable-Phenotype (%) (Fibroblast; [3]): 14%; Population Mitochondria Different-Phenotype (%) (Fibroblast; [3]): 0%; Population Mitotic Cells (%) (Fibroblast; [3]): 25%; Population Normal (%) (Fibroblast; [3]): 23%; Population Pyknosed Nuclei (%) (Fibroblast; [3]): 3%; Population Tubulin-Different-Phenotype (%) (Fibroblast; [3]): 7%; Total Cell Count (Fibroblast; [3]): 898; Population Apoptotic (%) (Fibroblast; [4]): 0%; Population Fragmented Nuclei (%) (Fibroblast; [4]): 55%; Population Healthy Nuclei (%) (Fibroblast; [4]): 44%; Population Hoechst High Intensity Objects (%) (Fibroblast; [4]): 71%; Population Membrane Permeable-Phenotype (%) (Fibroblast; [4]): 4%; Population Mitochondria Different-Phenotype (%) (Fibroblast; [4]): 14%; Population Mitotic Cells (%) (Fibroblast; [4]): 0%; Population Normal (%) (Fibroblast; [4]): 28%; Population Pyknosed Nuclei (%) (Fibroblast; [4]): 0%; Population Tubulin-Different-Phenotype (%) (Fibroblast; [4]): 28%; Total Cell Count (Fibroblast; [4]): 327; Population Apoptotic (%) (Fibroblast; [5]): 85%; Population Fragmented Nuclei (%) (Fibroblast; [5]): 39%; Population Healthy Nuclei (%) (Fibroblast; [5]): 48%; Population Hoechst High Intensity Objects (%) (Fibroblast; [5]): 41%; Population Membrane Permeable-Phenotype (%) (Fibroblast; [5]): 29%; Population Mitochondria Different-Phenotype (%) (Fibroblast; [5]): 1%; Population Mitotic Cells (%) (Fibroblast; [5]): 14%; Population Normal (%) (Fibroblast; [5]): 58%; Population Pyknosed Nuclei (%) (Fibroblast; [5]): 11%; Population Tubulin-Different-Phenotype (%) (Fibroblast; [5]): 38%; Total Cell Count (Fibroblast; [5]): 202; Population Apoptotic (%) (Fibroblast; [6]): 50%; Population Fragmented Nuclei (%) (Fibroblast; [6]): 18%; Population Healthy Nuclei (%) (Fibroblast; [6]): 76%; Population Hoechst High Intensity Objects (%) (Fibroblast; [6]): 4%; Population Membrane Permeable-Phenotype (%) (Fibroblast; [6]): 3%; Population Mitochondria Different-Phenotype (%) (Fibroblast; [6]): 10%; Population Mitotic Cells (%) (Fibroblast; [6]): 50%; Population Normal (%) (Fibroblast; [6]): 95%; Population Pyknosed Nuclei (%) (Fibroblast; [6]): 5%; Population Tubulin-Different-Phenotype (%) (Fibroblast; [6]): 18%; Total Cell Count (Fibroblast; [6]): 81; Population Apoptotic (%) (Fibroblast; [7]): 72%; Population Fragmented Nuclei (%) (Fibroblast; [7]): 86%; Population Healthy Nuclei (%) (Fibroblast; [7]): 7%; Population Hoechst High Intensity Objects (%) (Fibroblast; [7]): 78%; Population Membrane Permeable-Phenotype (%) (Fibroblast; [7]): 33%; Population Mitochondria Different-Phenotype (%) (Fibroblast; [7]): 0%; Population Mitotic Cells (%) (Fibroblast; [7]): 27%; Population Normal (%) (Fibroblast; [7]): 21%; Population Pyknosed Nuclei (%) (Fibroblast; [7]): 5%; Population Tubulin-Different-Phenotype (%) (Fibroblast; [7]): 20%; Total Cell Count (Fibroblast; [7]): 921; Population Apoptotic (%) (Fibroblast; [8]): 100%; Population Fragmented Nuclei (%) (Fibroblast; [8]): 49%; Population Healthy Nuclei (%) (Fibroblast; [8]): 47%; Population Hoechst High Intensity Objects (%) (Fibroblast; [8]): 66%; Population Membrane Permeable-Phenotype (%) (Fibroblast; [8]): 3%; Population Mitochondria Different-Phenotype (%) (Fibroblast; [8]): 3%; Population Mitotic Cells (%) (Fibroblast; [8]): 0%; Population Normal (%) (Fibroblast; [8]): 33%; Population Pyknosed Nuclei (%) (Fibroblast; [8]): 2%; Population Tubulin-Different-Phenotype (%) (Fibroblast; [8]): 26%; Total Cell Count (Fibroblast; [8]): 352; Population Apoptotic (%) (Fibroblast; [9]): 57%; Population Fragmented Nuclei (%) (Fibroblast; [9]): 47%; Population Healthy Nuclei (%) (Fibroblast; [9]): 45%; Population Hoechst High Intensity Objects (%) (Fibroblast; [9]): 45%; Population Membrane Permeable-Phenotype (%) (Fibroblast; [9]): 29%; Population Mitochondria Different-Phenotype (%) (Fibroblast; [9]): 0%; Population Mitotic Cells (%) (Fibroblast; [9]): 42%; Population Normal (%) (Fibroblast; [9]): 54%; Population Pyknosed Nuclei (%) (Fibroblast; [9]): 6%; Population Tubulin-Different-Phenotype (%) (Fibroblast; [9]): 29%; Total Cell Count (Fibroblast; [9]): 202; Population Apoptotic (%) (Fibroblast; [10]): 0%; Population Fragmented Nuclei (%) (Fibroblast; [10]): 57%; Population Healthy Nuclei (%) (Fibroblast; [10]): 42%; Population Hoechst High Intensity Objects (%) (Fibroblast; [10]): 35%; Population Membrane Permeable-Phenotype (%) (Fibroblast; [10]): 14%; Population Mitochondria Different-Phenotype (%) (Fibroblast; [10]): 5%; Population Mitotic Cells (%) (Fibroblast; [10]): 100%; Population Normal (%) (Fibroblast; [10]): 64%; Population Pyknosed Nuclei (%) (Fibroblast; [10]): 0%; Population Tubulin-Different-Phenotype (%) (Fibroblast; [10]): 25%; Total Cell Count (Fibroblast; [10]): 198; Population Apoptotic (%) (Fibroblast; [11]): 60%; Population Fragmented Nuclei (%) (Fibroblast; [11]): 90%; Population Healthy Nuclei (%) (Fibroblast; [11]): 6%; Population Hoechst High Intensity Objects (%) (Fibroblast; [11]): 77%; Population Membrane Permeable-Phenotype (%) (Fibroblast; [11]): 25%; Population Mitochondria Different-Phenotype (%) (Fibroblast; [11]): 0%; Population Mitotic Cells (%) (Fibroblast; [11]): 40%; Population Normal (%) (Fibroblast; [11]): 22%; Population Pyknosed Nuclei (%) (Fibroblast; [11]): 2%; Population Tubulin-Different-Phenotype (%) (Fibroblast; [11]): 18%; Total Cell Count (Fibroblast; [11]): 1050; Population Apoptotic (%) (Fibroblast; [12]): 0%; Population Fragmented Nuclei (%) (Fibroblast; [12]): 93%; Population Hoechst High Intensity Objects (%) (Fibroblast; [12]): 84%; Population Membrane Permeable-Phenotype (%) (Fibroblast; [12]): 20%; Population Mitochondria Different-Phenotype (%) (Fibroblast; [12]): 10%; Population Mitotic Cells (%) (Fibroblast; [12]): 0%; Population Normal (%) (Fibroblast; [12]): 15%; Population Pyknosed Nuclei (%) (Fibroblast; [12]): 0%; Population Tubulin-Different-Phenotype (%) (Fibroblast; [12]): 10%; Total Cell Count (Fibroblast; [12]): 961; Growth Rate (U2OS; [13]): 0; Growth Rate (U2OS; 6 h, replicate number 2, timepoint 6 hours): 0; Growth Rate (U2OS; [14]): 1; Growth Rate (U2OS; [15]): 1; Growth Rate (U2OS; [16]): 1; Growth Rate (HEK-293T; [13]): 1; Growth Rate (HEK-293T; 0 h, replicate number 2, timepoint 0 hours): 0; Growth Rate (HEK-293T; 6 h, replicate number 1, timepoint 6 hours): 1; Growth Rate (HEK-293T; [14]): 0; Growth Rate (HEK-293T; [15]): 0; Growth Rate (HEK-293T; [16]): 0
